Calls of active or inactive are those of the source. No cut-off for these calls is given here.

Data set [1] has as its system MGC-803. Nature of the data set: Cell cycle arrest in human MGC-803 cells assessed as accumulation at S phase at 0.125 uM after 48 hrs by propidium iodide staining-based flow cytometric analysis (reference value: 45.1 %). The format is functional. (A flow cytometer gives signals particle by particle.)
Data set [2] concerns MGC-803. Nature of the data set: Induction of apoptosis in human MGC-803 cells assessed as activation of caspase 9 at 2.5 uM incubated for 24 hrs by flow cytometric analysis (reference value: 2.82%). In kind it is functional.
Data set [3] has as its system MGC-803. The data set can be described thus: Induction of apoptosis in human MGC-803 cells assessed as late apoptotic cells at 0.5 uM measured after 24 hrs by Annexin-V/propidium iodide staining-based flow cytometric analysis (Rvb =0.93%).
The test system of data set [4] is MGC-803. Nature of the data set: Induction of apoptosis in human MGC-803 cells assessed as viable cells at 0.5 uM measured after 24 hrs by Annexin-V/propidium iodide staining-based flow cytometric analysis (Rvb =92.2 %). The note with it: MGC-803, 24 h.
In a further data set the test system is DNA. Nature of the data set: Binding affinity to Escherichia coli pBR322 DNA assessed as intercalation upto 100 uM by agarose gel electrophoresis assay. The format is nucleic-acid assay. The following applies: dose microM <=100. Put shortly: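 pBR322 plasmid DNA incubated with compound at 50, 100 or 200 µM for 3 h in TAE buffer. Reaction stopped with loading buffer. Run on 1% agarose gel, stained with ethidium bromide, imaged under UV transillumination. Lane controls: DNA with 1% DMSO (negative), DNA with EB (positive).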

A further data set relates to Mus musculus. Nature of the data set: Toxicity against BALB/c nude mouse xenografted with human MGC-803 cells assessed as body weight at 10 mg/kg, ip administered every 2 days and measured 3 times per week for 16 days. In kind it is organism-based. The following applies: in vivo, 384 h, time 16 day. The procedure, abridged: (§1)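 Male BALB/c nude mice, 6 weeks old, received 5×10^6 MGC-803 cells subcutaneously in the flank. At about 80 mm3, mice were randomized (n = 6/group). They were dosed i.p. every 2 days with vehicle (5% DMSO in saline, v/v) or drug in DMSO/saline at 1.0 or 2.0 mg/mL. Body weight was recorded three times weekly; mean ± SD.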
(In general: A xenograft is tissue or cells of one species grown in another, often human tumour cells in immunodeficient mice.)

The subject of data set [5] is MGC-803. Nature of the data set: Induction of apoptosis in human MGC-803 cells assessed as late apoptotic cells at 2.5 uM measured after 24 hrs by Annexin-V/propidium iodide staining-based flow cytometric analysis (Rvb =0.93%).
Data set [6] is described as follows: Toxicity against BALB/c nude mouse xenografted with human MGC-803 cells assessed as body weight at 20 mg/kg, ip administered every 2 days and measured 3 times per week for 16 days. The format is organism-based. The following applies: in vivo, 384 h, time 16 day. Put shortly: as §1
Data set [7] has as its system MGC-803. The data set can be described thus: Induction of intracellular Ca+ level in human MGC-803 cells at 0 to 2.5 uM after 24 hrs by fluo-3 AM dye based flow cytometric analysis. The format is functional, cell-based. The note with it: dose 0-2.5 µM. The procedure, abridged: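 MGC-803 cells in six-well plates exposed 24 h to 0.5, 1.0 or 2.5 μM. Cells were harvested, washed in cold PBS and loaded with Fluo-3 AM for 30 min at 37 in the dark. After three PBS washes, intracellular Ca2+ fluorescence was read by flow cytometry. Three independent experiments.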

With `NCCCCNc1nc(/C=C/c2ccc([N+](=O)[O-])cc2)nc2ccccc12`, the Activity in the data set with MGC-803 [1] was 46.45%; with MGC-803 [2] it was 57.35%; in the data set with MGC-803 [3], 6.91%; with Mus musculus it was “Non-Toxic”; in the data set with MGC-803 [5], 55.9%; in data set [6], “Non-Toxic”. In addition, the viability at 0.5 µM with MGC-803 [4] came out at 71%. The result with DNA and with MGC-803 [7] was Active.

As usually defined, the viability is a per cent measure of how many cells are alive, often set against a control.

The record behind these values is ChEMBL document CHEMBL4680124, “2-Styryl-4-aminoquinazoline derivatives as potent DNA-cleavage, p53-activation and in vivo effective anticancer agents” (Eur J Med Chem, 2020).
